Bioassay records from PubChem.
Tb MetRS inh = T. brucei MetRS inhibitors, primary screen, biochemical, luminescence | methionyl-tRNA synthetase (Trypanosoma brucei brucei) | purified T. brucei MetRS, ATP depletion, Kinase-Glo luminescence | inhibition, % at 11.9 µM | 360,000 tested, 0.4% active | AID 624268, 2012;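 active = inhibition above a per-plate cutoff of the control wells' mean inhibition plus 3 SD, cut at about 5.5% in these data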
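Material: parasite MetRS enzyme / Replication: singlicate, one well per compound / Signal: luminescence of leftover ATP / Schedule: 2 h aminoacylation at 25 °C after 15 min preincubation / Medium: HEPES-MgCl2-KCl buffer plus DTT, spermine, BSA, pyrophosphatase / Doses: 11.9 µM single point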
DAGLB inhibitor = DAGLB lipase inhibitors, primary screen, biochemical, fluorescence, HTS. Diacylglycerol lipase-beta (Homo sapiens), Q8NCG7. 340,000 tested, 0.059% active. inhibition, % at 5.17 µM. HEK293T DAGLB membrane lysate, EnzChek fluorogenic substrate; in the data active = inhibition above about 34%
PLCg1 inh = PLC-gamma1 enzyme inhibitors, primary screen, biochemical, fluorescence, purified enzyme; fluorogenic substrate; inhibition, % at 12.2 µM; 370,000 tested, 0.84% active; in the data active = inhibition above about 9.5%
HGIII-sPLA2 inh = human group III sPLA2 inhibitors, primary screen, biochemical, QFRET, BODIPY PC-A2 liposome substrate; QFRET BODIPY PC-A2 liposome hydrolysis, fluorescence; Group 3 secretory phospholipase A2 (Homo sapiens), Q9NZ20; 370,000 tested, 0.56% active; inhibition, % at 12.2 µM; AID 743126, 2013;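 active = inhibition above mean plus 3 SD of compounds lying within the high and low control bounds, cut at about 19% in these data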
PLCb3 inh = human PLC-beta3 inhibitors, primary screen, biochemical, fluorescence | 1-phosphatidylinositol 4,5-bisphosphate phosphodiesterase beta-3 (Homo sapiens), Q01970 | Purified PLC-beta3, fluorogenic substrate | inhibition, % at 12.2 µM | 370,000 tested, 0.18% active | AID 720704, 2013; in the data active = inhibition above about 11%
sPLA2 confirm = human group III sPLA2 inhibitors, confirmation, biochemical, QFRET, triplicate | shares compounds with HGIII-sPLA2 inh | recombinant hGIII-sPLA2, BODIPY PC-A2 QFRET fluorescence | inhibition, % at 12.2 µM | 2,000 tested, 34% active | AID 743280, 2014;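 active = mean inhibition across triplicates above the hit cutoff set in the earlier primary screen, cut at about 19% in these data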
BODIPY interf = 535nm fluorescence optical interference, confirmation, artefact control for HGIII-sPLA2 inhibitor project, biochemical, QFRET. shares compounds with HGIII-sPLA2 inh. BODIPY FL product fluorescence interference. inhibition, % at 12.2 µM. 2,000 tested, 8.5% active. AID 743282, 2014;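 active = average inhibition above the solvent-only control mean plus 3 SD, cut at about 6% in these data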
Hits are given with their value; i = inactive; nt = not tested or not shown. Shown are actives, neighbours in structure and some others; about 1.9% of the full set was active somewhere.

SMILES | Tb MetRS inh | DAGLB inhibitor | PLCg1 inh | HGIII-sPLA2 inh | PLCb3 inh | sPLA2 confirm | BODIPY interf
C/C(=N\NC(=O)c1ccc(N(C)C)cc1)c1ccc(C)c(C)c1 | i | i | i | 31 | i | i | i
O=C(Nc1nc(Cc2ccccc2)c(-c2ccccc2)n1Cc1ccccc1)c1ccccc1 | nt | nt | i | 20 | i | i | i
CCOc1ccc(NC(=S)NN2C(C)CCCC2C)cc1 (stereo not given) | i | i | i | 21.7 | i | i | i
CCC(CO)Nc1cccc2c1S(=O)(=O)N(Cc1cn(Cc3ccc(Cl)cc3)nn1)Cc1ccccc1O2 (stereo not given) | nt | nt | i | i | i | nt | nt
O=C(NCCC(c1ccccc1)c1ccccc1)c1ccc(Br)o1 | i | i | i | i | i | nt | nt
CCOc1ccccc1C(=O)NN1C(=O)C2CCCCC2C1=O (stereo not given) | i | i | i | 22.2 | i | i | i
COc1ccc(CN2CCc3c([nH]c4ccccc34)C2)cc1Br | i | i | i | 27 | i | i | i
Oc1ccc(/C=N/N(Cc2ccccc2)c2ccccc2)c(O)c1O | i | i | i | 20.4 | i | 30.2 | 7.4
NCCNc1ccc(C(=O)N2c3ccccc3Sc3ccccc32)cc1[N+](=O)[O-] | i | i | i | 19.8 | i | 23.8 | i
O=C(NC1CCCCN(Cc2cccc(Cl)c2)C1=O)c1ccc(F)c(F)c1 (stereo not given) | nt | nt | i | i | i | nt | nt
COc1ccc(NC(=S)NNC(=O)CNc2ccc(Cl)cc2)cc1 | i | i | i | 29 | i | 35 | 7.4
Cc1cccc(N2CN(Cc3cccnc3)CNC2=S)c1 | i | i | i | 19.4 | i | i | i
COc1ccc(OC)c(NC(=O)Nc2nc(C(N)CCc3ccccc3)cs2)c1 (stereo not given) | i | nt | i | 23 | i | i | i
Cc1cc(N2CCN(CC(C)(C)O)C[C@H]2C)ccc1N1CCN(CC(C)(C)O)[C@H](C)C1 | nt | nt | i | i | i | nt | nt
CCOC(=O)[C@H]1[C@H]2COc3cc(OC)ccc3[C@@H]2N2C(=O)c3cc(OC)c(OC)cc3NC(=O)[C@@]12C | i | i | i | 21.5 | i | i | i
CCN=c1scc(C)n1/N=C/c1cc(Br)c(O)c(Br)c1 | i | i | i | 22 | i | 21 | i
O=C(NCc1nc2ccccc2[nH]1)C1=C[C@H](C2CC2)C[C@H](OCCCCO)O1 | i | i | i | i | i | nt | nt
Cc1ccccc1S(=O)(=O)N1CCCc2nc(-c3ccccc3)ccc21 | nt | nt | i | i | i | nt | nt
Cc1onc(-c2ccccc2)c1-c1n[nH]c(=S)n1-c1ccccc1Cl | i | i | i | 19 | i | 23 | i
Cc1[nH]c2ccccc2c1C(=O)C(=O)N1CCCc2ccccc21 | i | i | i | i | i | nt | nt
COc1ccc(-n2c(COc3ccccc3)n[nH]c2=S)cc1 | i | i | i | 21.4 | i | 22.8 | i
CCOC(=O)CCCCCC(=O)Nc1ccc2c(c1)C(=O)N([C@H](C)CO)C[C@@H](C)[C@@H](CN(C)S(=O)(=O)c1ccc(C)cc1)OCCCC[C@H](C)O2 | nt | nt | i | i | i | nt | nt
CCOC(=O)C1(C)CCCCCN1C(=O)c1ccc(C(F)(F)F)nc1C (stereo not given) | i | nt | i | i | i | nt | nt
CC(C)Oc1ccc(CCC(=O)NNC(=S)Nc2ccccc2)cc1 | i | i | i | i | i | nt | nt
CC(C)C[C@@H]1COc2cccc(N3CCCC3)c2S(=O)(=O)N1 | nt | nt | i | i | i | nt | nt
O=C1OC(Oc2ccccc2)(c2ccccc2)c2ccccc21 (stereo not given) | i | i | i | i | i | nt | nt
O=C(C[C@H]1C(=O)N(c2ccc(Br)cc2)C[C@@H]1Cc1ccccc1)Nc1ccccc1 | i | i | i | i | i | nt | nt
COc1ccc(C2Nc3ccccc3C(=O)N2Cc2cccnc2)cc1COc1c(C)cccc1C (stereo not given) | nt | nt | i | i | i | nt | nt
COC(=O)C1CN(CCc2ccccc2)CCS(=O)(=O)N1Cc1ccccc1 (stereo not given) | nt | nt | i | i | i | nt | nt
